This is an account of results in ChEMBL document CHEMBL3352261, “Discovery of inhibitors of the mitotic kinase TTK based on N-(3-(3-sulfamoylphenyl)-1H-indazol-5-yl)-acetamides and carboxamides” (Bioorg Med Chem, 2014).

The nature of data set [1]: Antitumor activity against human HCT116 cells xenografted in SCID mouse assessed as tumor growth inhibition at 25 mg/kg, ip qd for 18 days. In kind it is functional. The following applies: HCT-116, ip, 432 h, route intraperitoneal, read-out: TGI. An outline of the steps: (§1)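 Mice bore HCT116 tumour xenografts. Arms were dosed IP at 12.5 or 25 mg/kg QD, or at 12.5 mg/kg BID. The reference arm received 5-fluorouracil IP at 15 mg/kg daily. Tumour volume was compared with a negative control group to give percent tumour growth inhibition. Body weight was monitored in all arms.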
Background: In xenograft studies the graft and the host belong to different species.

Data set [2] is described as follows: AUC in SCID mouse at 25 mg/kg, po. In kind it is ADME, organism-based. Set-up: dose 25 mg/kg, route oral. The following applies: plasma. An outline of the steps:
(§2)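 Mice were dosed at 25 mg/kg by the IP or the PO route. Drug levels were measured in plasma, and Cmax (µg/mL) and AUC (µg h/mL) were derived for each route.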

In data set [3] the test system is Mus musculus. In words: Toxicity in SCID mouse assessed as body weight loss at 12.5 mg/kg, ip bid for 18 days. The following applies: in vivo, 432 h. It counts as organism-based. Further details: dose 12.5 mg/kg, route intraperitoneal. The method, boiled down:
as §1

The next data set relates to HCT-116. In words: Antitumor activity against human HCT116 cells xenografted in SCID mouse assessed as tumor growth inhibition administered ip qd for 18 days. In kind it is functional, organism-based. The method, boiled down: as §1
Data set [4] in a line: Cmax in SCID mouse at 25 mg/kg, po. It counts as ADME, organism-based. Further details: dose 25 mg/kg, route oral. The following applies: in vivo. An outline of the steps:
as §2

The subject of data set [5] is Mus musculus. Description: Toxicity in SCID mouse assessed as body weight loss at 12.5 mg/kg, ip qd for 18 days. Set-up: dose 12.5 mg/kg, route intraperitoneal. The following applies: in vivo, 432 h. It counts as organism-based. An outline of the steps: as §1
Data set [6] in a line: Antitumor activity against human HCT116 cells xenografted in SCID mouse assessed as tumor growth inhibition at 12.5 mg/kg, ip bid for 18 days. In kind it is functional. The following applies: HCT-116, ip, 432 h, route intraperitoneal, read-out: TGI. An outline of the steps: as §1

The AUC is the area under the concentration-time curve, a measure of exposure. Usually Cmax stands for the peak of the concentration-time curve. As for `CCc1ccccc1C(C(=O)Nc1ccc2[nH]nc(-c3cccc(S(N)(=O)=O)c3)c2c1)N(C)C` (racemic), the inhibition in vivo at 25 mg/kg in data set [1] came out at 66%. The AUC in data set [2] came to 140 ng·h/mL. Besides, the Activity result in the data set on Mus musculus [3] and in the data set on Mus musculus [5] was “Non-toxic” in each case. For the same compound, the TGI entry in the data set with HCT-116 was “Dose-dependent effect”. The peak level in data set [4] (Cmax) was 130 ng/mL. For the same compound, in data set [6], the inhibition in vivo at 12.5 mg/kg came out at 46%.
